Source: PubChem BioAssay (several laboratories)
G6PDH counter = L. mesenteroides G6PDH inhibitors, counter-screen for G6PDH-coupled screening assays, biochemical, Leuconostoc mesenteroides enzyme; glucose-6-phosphate dehydrogenase [Leuconostoc mesenteroides]; Purified L. mesenteroides G6PDH, diaphorase/resazurin coupled fluorescence, 45 min; inhibition, % at 5 µM; hit rate 0.12% among 200,000
Diaphorase inh = diaphorase inhibitors and chemical oxidizers, primary screen, counter-screen for diaphorase-coupled primary assays, biochemical, uHTS, resorufin fluorescence | diaphorase resazurin-to-resorufin fluorescence, NADH, 16 min; bacterial (C. kluyveri) enzyme, not human | inhibition, % at 20 µM | hit rate 0.69% among 190,000 | AID 1217, 2008;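 active = primary screen inhibition at 20 µM above a set limit, cut at about 50% in these data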;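 also: plate controls were DMSO with full reaction for no effect and wells lacking NADH for full effect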
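Detection: fluorescence of resorufin formed from resazurin, Ex 544/Em 590 nm; test system: Clostridium kluyveri diaphorase enzyme; amount: 0.14 U/mL diaphorase, enzyme working solution; times: 16-min room-temperature incubation before reading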
WT yeast gro inh = growth inhibition of WT strain, primary screen, mitochondrial fusion inhibitor project, WT and mutant strains, chemical genetic; mitochondrial fusion phenotypic screen; inhibition, % at 10 µM; hit rate 2.1% among 190,000; AID 1362, 2008; in the data active = inhibition above about 58%; tested in S. cerevisiae
Diaph act CS = compounds boosting diaphorase resazurin reduction – biochemical, uHTS, resorufin fluorescence, counter-screen for diaphorase-coupled primary assays, primary screen. activation factor at 20 µM. Diaphorase/resazurin coupled assay, 16 min; hits give high values; 1 = vehicle wells, 0 = NADH-free wells. hit rate 0.005% among 190,000. AID 1229, 2008;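 active = diaphorase activity raised at least twofold by the compound at 20 µM; inactive = activation factor below 2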
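Material: Clostridium kluyveri diaphorase, purified enzyme; Quantity: enzyme 0.07 U/mL final; Medium: HEPES pH 7.4 buffer with MgCl2 and Tween 20; Dosing: single compound dose of 20 µM, 1% DMSO final; Schedule: 16 min reaction at room temperature; Measured by: red resorufin fluorescence at 544/590 nm excitation/emission.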
L major viab = Leishmania major promastigote growth inhibition, primary screen | Leishmania major promastigotes, resazurin fluorescence viability | inhibition, % at 10 µM | hit rate 9% among 200,000 | AID 1063, 2008;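 also: promastigotes grown with compound for 44 hours at 28 °C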
An asterisk follows results filed as active; nt = no result given. Compounds with a hit are over-represented: about 11% of the library has one in this group of screens. Rule as the data show it, unless noted: active = inhibition above about 50%; inactive = the rest.

SMILES	G6PDH counter	Diaphorase inh	WT yeast gro inh	Diaph act CS	L major viab
CCCCN(C(=O)CSc1cc(C)c2ccccc2n1)c1c(N)n(Cc2ccccc2)c(=O)[nH]c1=O	-7.1	10.0	3.8	0.9	-2.5
COc1ccc(C(C)=O)cc1CSc1nc2ccccc2c(=O)n1-c1ccccc1C	-2.6	18.2	61.1*	0.8	77.7*
COc1ccc(-c2nnc(NC(=O)c3ccccc3C)o2)cc1	nt	nt	63.9*	nt	nt
O=[N+]([O-])c1ccc2nc(/C=C/c3ccc(Cl)cc3)[nH]c2c1	-6.6	15.3	67.2*	0.8	16.4
Cc1c(CCOC(=O)c2cc([N+](=O)[O-])cc([N+](=O)[O-])c2)sc[n+]1CC(=O)c1ccc(Br)cc1	7.9	0.0	35.6	1	99.6*
COC(=O)C1=C(N)Oc2cc(C)n(Cc3cccnc3)c(=O)c2C1c1ccc(OC)c(OC)c1 (centres undefined)	-1.9	8.0	-15.4	0.9	5.1
S=C(NCc1ccccc1)NCc1ccccc1	9.0	3.3	13.7	1	-0.3
O=C(CSc1ncc(C(F)(F)F)cc1Cl)N1CCN(S(=O)(=O)c2ccc(Cl)cc2)CC1	3.7	25.1	28.4	0.7	90.4*
COc1cc2c3c(c1)C(C)=CC(C)(C)N3C(=O)C2=O	16.6	30.9	-2.9	0.7	56.1*
Cc1cccc(CSC2=NCCN2C(=O)c2ccco2)c1	6.3	16.0	3.4	0.8	-10.6
COc1cccc2c1OCC([C@@H]1C[C@H]3CN(Cc4cccc(Cl)c4)C(=O)[C@]34CCCN14)=C2	6.1	6.4	23.5	0.9	59.1*
Brc1cccc(OCCCCN2CCCCC2)c1	7.3	23.0	19.9	0.8	98.1*
CCc1cc(C(=O)NNC(=S)NCC2CCCO2)cs1 (centres undefined)	-2.1	9.7	-20.3	0.9	-0.9
CCC(C)(C)n1nnnc1C(c1cc2ccc(OC)cc2[nH]c1=O)N1CCc2ccccc21 (centres undefined)	4.1	42.2	9.5	0.6	10.1
Cc1cc(/C=C2/SC(=S)N(c3cccc(Cl)c3)C2=O)c(C)n1-c1cccnc1	nt	nt	nt	nt	46.2
Cc1ccc(SCC(=O)NC(=O)Nc2ccc3c(c2)OCCO3)cc1C	-0.4	9.3	1.2	0.9	40.2
Cc1nc2c(nnn2Cc2ccccc2)c(=O)[nH]1	11.0	26.9	6.3	0.7	-6.9
C=C(C)COc1ccc2oc(C)c(C(=O)OCCOC)c2c1	3.5	15.7	-17.3	0.8	-3.9
Cc1ccc(NNC(=O)C(=O)N2CCCCC2)cc1	-2.9	11.8	64.4*	0.9	65.7*
COc1ccc(-n2c(=O)cc(N3CC(C)OC(C)C3)[nH]c2=O)cc1 (centres undefined)	6.6	12.5	-1.6	0.9	-9.2
O=c1c(Cl)c(NCc2ccccc2)cnn1C12CC3CC(CC(C3)C1)C2	22.0	3.5	-13.2	1	92.6*
CN(C)c1nnc(-c2ccc(Cl)cc2)o1	5.1	13.1	-13.1	0.9	-2.1
C/C(=N\NC(=S)NCc1ccccc1)c1cccs1	0.6	-1.5	67.5	1	9.6
COc1cccc2c(=O)cn[nH]c12	-4.1	8.1	-13.6	0.9	-1.7
COCCCNCCOCCOc1ccc(C)cc1[N+](=O)[O-]	8.6	7.2	2.5	0.9	93.6*
SMILES	G6PDH counter	Diaphorase inh	WT yeast gro inh	Diaph act CS	L major viab
CN(C(=O)COc1cc(=O)n(C)c2ccccc12)c1ccc(Br)cc1	8.0	9.5	-11.6	0.9	29.5
CCOc1ccc(/C(O)=C2\C(=O)C(=O)N(CCOCCO)C2c2ccccc2OC)cc1 (centres undefined)	12.5	5.7	18.7	0.9	-7.2
O=[N+]([O-])c1ccc(Sc2cccc3cccnc23)c2cccnc12	23.0	59.1*	4.4	0.4	-3.6
CC1CCc2cc(F)ccc2N1C(=O)CCl (centres undefined)	2.5	5.8	-5.1	0.9	75.0*
Cc1cc(Br)ccc1NC(=O)CNC(=O)Cn1ncc(Cl)c(Cl)c1=O	10.1	18.8	3.1	0.8	7.6
COC(=O)C1=C(C)N2C(=O)CSC2=NC1c1ccc2c(c1)OCO2 (centres undefined)	5.0	8.5	4.9	0.9	nt
CC(C)Cn1c(N2CCN(CC(=O)Nc3ccc(Cl)cc3)CC2)nc2ccccc21	0.0	27.4	5.3	0.7	85.8*
CCN(CC)CCCN(C(=O)c1cccs1)c1nc(-c2ccc(OC)cc2)cs1	8.4	9.3	11.5	0.9	100.5*
O=C(CSc1nnnn1C1CCCCC1)N1CCc2ccccc21	3.3	5.2	9.6	0.9	-3.2
Cc1ccc(C(c2nnnn2CCc2ccccc2)N2CCC(C)CC2)cc1 (centres undefined)	13.6	17.6	74.5*	0.8	38.3
Cc1ccc2nc(N3CCCCC3)c(C=O)c(=O)n2c1	5.9	-0.5	14.3	1	-2.4
COC(=O)c1sccc1NC(=S)N1CCN(c2cc(C)ccc2C)CC1	-2.3	16.1	76.6*	0.8	81.8*
CN(C(=O)c1cccc(COc2ccc(Cl)cc2Cl)c1)c1ccccc1	9.2	12.1	76.6*	0.9	27.4
Oc1ccc(CN2CCc3ccccc3C2)c2cccnc12	-24.7	48.3	-10.3	0.5	100.4*
CCC(C)NCCCCOc1ccc(C)cc1[N+](=O)[O-] (centres undefined)	-1.8	8.0	-10.6	0.9	88.0*
Fc1ccccc1N1CCN(Cc2nc(-c3ccc(Cl)cc3Cl)no2)CC1	-1.4	16.6	4.5	0.8	-4.7
CC1(C)CC(=O)C=C(N2CCN(C3=CC(=O)CC(C)(C)C3)CC2)C1	-2.3	1.9	nt	1	nt
O=C(Nc1ccc(Cl)cc1)C1=Cc2cc(Cl)ccc2OC1	-1.2	10.4	-4.9	0.9	-2.7
Cc1ccc(C(=O)N(CCCN(C)C)c2nc3ccc(Cl)cc3s2)cc1C	-6.7	-16.8	89.5*	1.2	81.7*
Cn1c(=O)c(C(=O)COC(=O)c2cc(C3CC3)nc3ccccc23)c(N)n(Cc2ccccc2)c1=O	10.5	18.2	4.4	0.8	35.8
O=C(NC1CCN(Cc2ccccc2)CC1)C12CC3CC(CC(C3)C1)C2	-0.3	-0.9	-10.8	1	88.2*
CCN(CC)c1ccc(NC(=O)OC)cc1	7.4	11.1	-25.4	0.9	6.4
CCN1/C(=C/c2ccc3cc(C)ccc3[n+]2CC)Sc2ccccc21	-1.2	-27.0	66.5	1.3	100.5*
